According to ChEMBL document CHEMBL2384906, “Biological activity, design, synthesis and structure activity relationship of some novel derivatives of curcumin containing sulfonamides” (Eur J Med Chem, 2013):
In brackets after ≈: the same amount, converted by molar mass.

Columns and labels:
Curvularia lunata [1] = experiment: Antifungal activity against Curvularia lunata MTCC 581 after 48 hrs; format: functional; conditions: MTCC 581, 48 h
Salmonella typhi [2] = experiment: Antimicrobial activity against Salmonella typhi ATCC 23564 assessed as diameter of inhibition zone at 40 uM after 24 hrs by Kirby -Baur disc diffusion method; format: functional, Salmonella enterica subsp. enterica serovar Typhi; conditions: Salmonella enterica, ATCC 23564, 24 h; read-out: DIZ
Staphylococcus aureus [3] = experiment: Antimicrobial activity against Staphylococcus aureus ATCC 11632 assessed as diameter of inhibition zone at 40 uM after 24 hrs by Kirby -Baur disc diffusion method; format: functional; conditions: ATCC 11632, 24 h, read-out: DIZ
Summary of the method: (§1)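 Kirby-Bauer disc diffusion was used. Acetone stocks (160 µM) were serially doubled down to 80, 40 and 20 µM. 4 µL of each went onto 5 mm sterile paper discs, which were dried 30 min at 50 °C. Inoculum was 1.5 × 10⁸ CFU/mL diluted to 3 × 10² CFU/mL, and 50 µL was spread on Mueller-Hinton agar. After 24 h at 37 °C the inhibition-zone diameter was measured. Ciprofloxacin served as positive control.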

Salmonella typhi [4] = experiment: Antimicrobial activity against Salmonella typhi ATCC 23564 assessed as diameter of inhibition zone at 80 uM after 24 hrs by Kirby -Baur disc diffusion method; format: functional, Salmonella enterica subsp. enterica serovar Typhi; conditions: Salmonella enterica, ATCC 23564, 24 h; read-out: DIZ
Pseudomonas aeruginosa [5] = experiment: Antimicrobial activity against Pseudomonas aeruginosa ATCC 15499 assessed as diameter of inhibition zone at 40 uM after 24 hrs by Kirby -Baur disc diffusion method; format: functional; conditions: ATCC 15499, 24 h, read-out: DIZ; summary of the method: as §1
Aspergillus niger [6] = experiment: Antifungal activity against Aspergillus niger MTCC 1108 after 48 hrs; format: functional; conditions: MTCC 1108, 48 h
Bacillus cereus [7] = experiment: Antimicrobial activity against Bacillus cereus MTCC 7350 assessed as diameter of inhibition zone at 40 uM after 24 hrs by Kirby -Baur disc diffusion method; format: functional; conditions: MTCC 7350, 24 h, read-out: DIZ; summary of the method: as §1
Salmonella typhi [8] = experiment: Antimicrobial activity against Salmonella typhi ATCC 23564 assessed as diameter of inhibition zone at 20 uM after 24 hrs by Kirby -Baur disc diffusion method; format: functional, Salmonella enterica subsp. enterica serovar Typhi; conditions: Salmonella enterica, ATCC 23564, 24 h; read-out: DIZ
QG-56 = experiment: Cytotoxicity against human QG56 cells after 24 hrs by MTT assay; format: functional, cell-based
Summary of the method: (§2)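 The MTT assay seeded 5 × 10⁴ cells per well and grew them 24 h in RPMI 1640 with compound at 2.5–200 µM. Medium without cells was the blank and adriamycin the positive control. MTT was added for 4 h at 37 °C, formazan was solubilised, and absorbance was read at 570 nm. IC50 is the concentration that cuts viability 50% against untreated cells.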

Pseudomonas aeruginosa [9] = experiment: Antimicrobial activity against Pseudomonas aeruginosa ATCC 15499 after 24 hrs by broth micro serial dilution method; format: functional; conditions: ATCC 15499, 24 h
Summary of the method: (§3)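 This was broth microdilution in autoclaved Mueller-Hinton broth. 150 µL of compound per well was serially diluted […], and 50 µL of test organism was added. Plates were incubated 24 h at 37 °C and optical density was read.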

Salmonella typhi [10] = experiment: Antimicrobial activity against Salmonella typhi ATCC 23564 after 24 hrs by broth micro serial dilution method; format: functional, Salmonella enterica subsp. enterica serovar Typhi; conditions: Salmonella enterica, ATCC 23564, 24 h
Escherichia coli [11] = experiment: Antimicrobial activity against Escherichia coli ATCC 35218 after 24 hrs by broth micro serial dilution method; format: functional; conditions: ATCC 35218, 24 h; summary of the method: as §3
Aspergillus flavus [12] = experiment: Antifungal activity against Aspergillus flavus MTCC 1021 assessed as zone of inhibition at 40 uM after 48 hrs by disc diffusion method; format: functional; conditions: MTCC 1021, 48 h, read-out: IZ
Summary of the method: (§4)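 Spores from 4-day potato dextrose agar cultures, suspended in sterile water at 1.5 × 10⁵ CFU/mL. 0.2 mL was spread on potato dextrose agar. 5 mm filter-paper discs soaked with test compound were laid on the lawn. Incubation was 48 h at 28 °C, then the inhibition zone was measured in mm. Fluconazole was the positive control and acetone the negative control.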

Escherichia coli [13] = experiment: Antimicrobial activity against Escherichia coli ATCC 35218 assessed as diameter of inhibition zone at 80 uM after 24 hrs by Kirby -Baur disc diffusion method; format: functional; conditions: ATCC 35218, 24 h, read-out: DIZ; summary of the method: as §1
Trichoderma viride [14] = experiment: Antifungal activity against Trichoderma viride MTCC 1107 assessed as zone of inhibition at 80 uM after 48 hrs by disc diffusion method; format: functional; conditions: MTCC 1107, 48 h, read-out: IZ; summary of the method: as §4
Trichoderma viride [15] = experiment: Antifungal activity against Trichoderma viride MTCC 1107 after 48 hrs; format: functional; conditions: MTCC 1107, 48 h
Aspergillus niger [16] = experiment: Antifungal activity against Aspergillus niger MTCC 1108 assessed as zone of inhibition at 40 uM after 48 hrs by disc diffusion method; format: functional; conditions: MTCC 1108, 48 h, read-out: IZ; summary of the method: as §4
Escherichia coli [17] = experiment: Antimicrobial activity against Escherichia coli ATCC 35218 assessed as diameter of inhibition zone at 20 uM after 24 hrs by Kirby -Baur disc diffusion method; format: functional; conditions: ATCC 35218, 24 h, read-out: DIZ; summary of the method: as §1
Pseudomonas aeruginosa [18] = experiment: Antimicrobial activity against Pseudomonas aeruginosa ATCC 15499 assessed as diameter of inhibition zone at 80 uM after 24 hrs by Kirby -Baur disc diffusion method; format: functional; conditions: ATCC 15499, 24 h, read-out: DIZ; summary of the method: as §1
Trichoderma viride [19] = experiment: Antifungal activity against Trichoderma viride MTCC 1107 assessed as zone of inhibition at 40 uM after 48 hrs by disc diffusion method; format: functional; conditions: MTCC 1107, 48 h, read-out: IZ; summary of the method: as §4
HCT-116 = experiment: Cytotoxicity against human HCT116 cells after 24 hrs by MTT assay; format: functional, cell-based; summary of the method: as §2
Aspergillus niger [20] = experiment: Antifungal activity against Aspergillus niger MTCC 1108 assessed as zone of inhibition at 20 uM after 48 hrs by disc diffusion method; format: functional; conditions: MTCC 1108, 48 h, read-out: IZ; summary of the method: as §4
Curvularia lunata [21] = experiment: Antifungal activity against Curvularia lunata MTCC 581 assessed as zone of inhibition at 20 uM after 48 hrs by disc diffusion method; format: functional; conditions: MTCC 581, 48 h, read-out: IZ; summary of the method: as §4
Escherichia coli [22] = experiment: Antimicrobial activity against Escherichia coli ATCC 35218 assessed as diameter of inhibition zone at 40 uM after 24 hrs by Kirby -Baur disc diffusion method; format: functional; conditions: ATCC 35218, 24 h, read-out: DIZ; summary of the method: as §1
Staphylococcus aureus [23] = experiment: Antimicrobial activity against Staphylococcus aureus ATCC 11632 assessed as diameter of inhibition zone at 20 uM after 24 hrs by Kirby -Baur disc diffusion method; format: functional; conditions: ATCC 11632, 24 h, read-out: DIZ; summary of the method: as §1
Pseudomonas aeruginosa [24] = experiment: Antimicrobial activity against Pseudomonas aeruginosa ATCC 15499 assessed as diameter of inhibition zone at 20 uM after 24 hrs by Kirby -Baur disc diffusion method; format: functional; conditions: ATCC 15499, 24 h, read-out: DIZ; summary of the method: as §1
Aspergillus flavus [25] = experiment: Antifungal activity against Aspergillus flavus MTCC 1021 after 48 hrs; format: functional; conditions: MTCC 1021, 48 h
Mus musculus = experiment: Antiinflammatory activity in mouse assessed as inhibition of carrageenan-induced increase in paw volume at 200 mg/kg administered 1 hr prior to carrageenan challenge measured after 3 hrs relative to control; format: functional
Summary of the method: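 Mice were fasted 2 h and placed in groups of five. Controls received saline i.p. Phenylbutazone was given at 100 mg/kg i.p., curcumin at 200 mg/kg i.p., and derivatives at 200 mg/kg. After 1 h, 0.1 mL of 1% carrageenan in saline was injected subplantar into the right hind paw. Paw volume was followed by plethysmometer for 3 h, and % inhibition was calculated as (Vc − Vt)/Vc × 100.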

HepG2 = experiment: Cytotoxicity against human HepG2 cells after 24 hrs by MTT assay; format: functional, cell-based; summary of the method: as §2
Bacillus cereus [26] = experiment: Antimicrobial activity against Bacillus cereus MTCC 7350 assessed as diameter of inhibition zone at 20 uM after 24 hrs by Kirby -Baur disc diffusion method; format: functional; conditions: MTCC 7350, 24 h, read-out: DIZ; summary of the method: as §1
Staphylococcus aureus [27] = experiment: Antimicrobial activity against Staphylococcus aureus ATCC 11632 after 24 hrs by broth micro serial dilution method; format: functional; conditions: ATCC 11632, 24 h; summary of the method: as §3
Curvularia lunata [28] = experiment: Antifungal activity against Curvularia lunata MTCC 581 assessed as zone of inhibition at 80 uM after 48 hrs by disc diffusion method; format: functional; conditions: MTCC 581, 48 h, read-out: IZ; summary of the method: as §4
Bacillus cereus [29] = experiment: Antimicrobial activity against Bacillus cereus MTCC 7350 assessed as diameter of inhibition zone at 80 uM after 24 hrs by Kirby -Baur disc diffusion method; format: functional; conditions: MTCC 7350, 24 h, read-out: DIZ; summary of the method: as §1
Aspergillus flavus [30] = experiment: Antifungal activity against Aspergillus flavus MTCC 1021 assessed as zone of inhibition at 80 uM after 48 hrs by disc diffusion method; format: functional; conditions: MTCC 1021, 48 h, read-out: IZ; summary of the method: as §4
Curvularia lunata [31] = experiment: Antifungal activity against Curvularia lunata MTCC 581 assessed as zone of inhibition at 40 uM after 48 hrs by disc diffusion method; format: functional; conditions: MTCC 581, 48 h, read-out: IZ; summary of the method: as §4
HeLa = experiment: Cytotoxicity against human HeLa cells after 24 hrs by MTT assay; format: functional, cell-based; summary of the method: as §2
Aspergillus niger [32] = experiment: Antifungal activity against Aspergillus niger MTCC 1108 assessed as zone of inhibition at 80 uM after 48 hrs by disc diffusion method; format: functional; conditions: MTCC 1108, 48 h, read-out: IZ; summary of the method: as §4
Trichoderma viride [33] = experiment: Antifungal activity against Trichoderma viride MTCC 1107 assessed as zone of inhibition at 20 uM after 48 hrs by disc diffusion method; format: functional; conditions: MTCC 1107, 48 h, read-out: IZ; summary of the method: as §4
Bacillus cereus [34] = experiment: Antimicrobial activity against Bacillus cereus MTCC 7350 after 24 hrs by broth micro serial dilution method; format: functional; conditions: MTCC 7350, 24 h; summary of the method: as §3
Aspergillus flavus [35] = experiment: Antifungal activity against Aspergillus flavus MTCC 1021 assessed as zone of inhibition at 20 uM after 48 hrs by disc diffusion method; format: functional; conditions: MTCC 1021, 48 h, read-out: IZ; summary of the method: as §4
Staphylococcus aureus [36] = experiment: Antimicrobial activity against Staphylococcus aureus ATCC 11632 assessed as diameter of inhibition zone at 80 uM after 24 hrs by Kirby -Baur disc diffusion method; format: functional; conditions: ATCC 11632, 24 h, read-out: DIZ; summary of the method: as §1

**Q.** What does the source list for `COc1ccc(NS(=O)(=O)c2ccc(/N=C(\C=C\c3ccc(O)c(OC)c3)CC(/C=C/c3ccc(O)c(OC)c3)=N/c3ccc(S(=O)(=O)Nc4ccc(OC)nn4)cc3)cc2)nn1`?
**A.** MIC (Curvularia lunata [1]): 20 µM (≈ 17.9 µg/mL); zone of inhibition at 40 µM (Salmonella typhi [2]): 19 mm; zone of inhibition at 40 µM (Staphylococcus aureus [3]): 19 mm; zone of inhibition at 80 µM (Salmonella typhi [4]): 21 mm; zone of inhibition at 40 µM (Pseudomonas aeruginosa [5]): 19 mm; MIC (Aspergillus niger [6]): 40 µM (≈ 35.7 µg/mL); zone of inhibition at 40 µM (Bacillus cereus [7]): 17 mm; zone of inhibition at 20 µM (Salmonella typhi [8]): 14 mm; IC50 (QG-56): 50 µM; MIC (Pseudomonas aeruginosa [9]): 40 µM (≈ 35.7 µg/mL); MIC (Salmonella typhi [10]): 40 µM (≈ 35.7 µg/mL); MIC (Escherichia coli [11]): 40 µM (≈ 35.7 µg/mL); zone of inhibition at 40 µM (Aspergillus flavus [12]): 11 mm; zone of inhibition at 80 µM (Escherichia coli [13]): 19 mm; zone of inhibition at 80 µM (Trichoderma viride [14]): 19 mm; MIC (Trichoderma viride [15]): 20 µM (≈ 17.9 µg/mL); zone of inhibition at 40 µM (Aspergillus niger [16]): 10 mm; zone of inhibition at 20 µM (Escherichia coli [17]): 14 mm; zone of inhibition at 80 µM (Pseudomonas aeruginosa [18]): 22 mm; zone of inhibition at 40 µM (Trichoderma viride [19]): 16 mm; IC50 (HCT-116): 25 µM; zone of inhibition at 20 µM (Aspergillus niger [20]): 8 mm; zone of inhibition at 20 µM (Curvularia lunata [21]): 12 mm; zone of inhibition at 40 µM (Escherichia coli [22]): 17 mm; zone of inhibition at 20 µM (Staphylococcus aureus [23]): 11 mm; zone of inhibition at 20 µM (Pseudomonas aeruginosa [24]): 12 mm; MIC (Aspergillus flavus [25]): 80 µM (≈ 71.4 µg/mL); inhibition in vivo at 200 mg/kg (Mus musculus): 33.8%; IC50 (HepG2): 50 µM; zone of inhibition at 20 µM (Bacillus cereus [26]): 13 mm; MIC (Staphylococcus aureus [27]): 40 µM (≈ 35.7 µg/mL); zone of inhibition at 80 µM (Curvularia lunata [28]): 18 mm; zone of inhibition at 80 µM (Bacillus cereus [29]): 22 mm; zone of inhibition at 80 µM (Aspergillus flavus [30]): 13 mm; zone of inhibition at 40 µM (Curvularia lunata [31]): 15 mm; IC50 (HeLa): 50 µM; zone of inhibition at 80 µM (Aspergillus niger [32]): 12 mm; zone of inhibition at 20 µM (Trichoderma viride [33]): 12 mm; MIC (Bacillus cereus [34]): 40 µM (≈ 35.7 µg/mL); zone of inhibition at 20 µM (Aspergillus flavus [35]): 9 mm; zone of inhibition at 80 µM (Staphylococcus aureus [36]): 21 mm
